A word on the IC50: it is the concentration needed to halve the response being measured. What is called Kd is the concentration at which binding is half-saturated. A high value points to weaker binding. A word on the Ki: it is the equilibrium dissociation constant of an inhibitor or competing ligand from its target. High values mean weaker binding, low ones tighter binding. A word on the pIC50: it is −log10 of the IC50, conventionally taken in molar units. A higher pIC50 goes with a small IC50. What is called stoichiometry N is the number of molecules, sites or subunits per partner or assembly. As usually defined, the pKD is the negative decadic logarithm of the KD, by convention in mol/L. A low value points to a large KD.

The values below come from paper PMC5551398 (Biochemistry, 2017).

Bridge positions count the residues as written; N and C are the ends. Primed or numbered codes have the meaning given here. Ends that are not written are not given here. Peptide text beside a SMILES is read from it. * marks the point of attachment. FITC = O=C1OC2(c3ccc(O)cc3Oc3cc(O)ccc32)c2ccc(NC(=S)*)cc21; Biotin = O=C1N[C@H]2[C@H](CS[C@H]2CCCCC(=O)*)N1; FITC′ = fluorescein isothiocyanate label; Ahx = NCCCCCC(=O)O

Assay [1] addresses T1, MBP-CTR ECD (Homo sapiens, UniProt P30988).
T1 sequence (P30988 36-151): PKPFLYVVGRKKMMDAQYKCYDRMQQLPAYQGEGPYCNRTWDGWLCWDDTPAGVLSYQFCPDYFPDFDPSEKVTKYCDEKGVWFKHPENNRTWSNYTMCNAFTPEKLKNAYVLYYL
The assay can be described thus: Competition AlphaLISA peptide-binding assay. The method, boiled down:
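Binding by AlphaLISA competition. MBP-CTR ECD from transfected HEK293T cells (150 nM) was mixed with 150 nM biotinylated sCT and competitor peptide. Luminescence read at 680/615 nm. Three independent experiments, duplicate samples.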
On the technique in general: In Alpha technology, singlet oxygen from a donor bead excites a nearby acceptor bead.

Assay [2] deals with T2, MBP-CTR ECD (hCTR.36-151) (Homo sapiens, UniProt P30988).
T2 sequence (P30988 36-151): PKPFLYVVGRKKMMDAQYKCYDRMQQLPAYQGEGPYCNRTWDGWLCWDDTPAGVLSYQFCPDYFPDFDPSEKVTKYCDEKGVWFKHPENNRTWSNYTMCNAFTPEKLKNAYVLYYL
Briefly: FP saturation peptide-binding assay, MBP-CTR ECD WT. An outline of the steps:
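MBP-CTR ECD was produced in HEK293S GnTI− cells and left untreated, digested with Endo H (4 µl of 500 U/µl, GlycoBuffer 3, 22°C, 30 min), or given heat-inactivated Endo H (75°C, 10 min). Digests were serially diluted (top 3 µM) and titrated against 10 nM FITC-AC413(6-25) Y25P, 1 h, dark, room temperature, HEPES pH 7.4 buffer. Anisotropy corrected for intensity quenching. Duplicate samples.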

For assay [3], the target named is T3, MBP-hCTR.36-151-H6 produced in HEK293T cells (human, UniProt P30988-2 36-151, complex N-glycans at N73, N125, N130).
T3 sequence (looked up): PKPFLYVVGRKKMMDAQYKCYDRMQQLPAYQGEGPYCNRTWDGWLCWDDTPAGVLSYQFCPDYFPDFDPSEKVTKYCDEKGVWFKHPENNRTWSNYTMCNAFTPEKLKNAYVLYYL
The assay can be described thus: fluorescence polarisation. Background: Fluorescence polarisation rises when a labelled molecule tumbles more slowly, as on binding a larger partner.

For assay [4], the target named is T3, MBP-hCTR.36-151-H6 produced in HEK293T …. The assay can be described thus: fluorescence polarisation. The source holds these as a separate data set.
For assay [5] the target is unchanged. Briefly: AlphaScreen or HTRF.
Assay [6] addresses T4, MBP-CTR ECD-H6 produced in E. coli (human, UniProt P30988-2 36-151).
T4 sequence (looked up): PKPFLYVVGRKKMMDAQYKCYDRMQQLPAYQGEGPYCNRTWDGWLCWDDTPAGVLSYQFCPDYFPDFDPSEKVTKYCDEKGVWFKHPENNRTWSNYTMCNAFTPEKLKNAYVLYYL
Briefly: fluorescence polarisation.

For assay [7], the target named is T5, MBP-hCTR.36-151-H6 produced in HEK293S GnTI- cells (human, UniProt P30988-2 36-151, core N-glycans (Man5GlcNAc2) at N73, N125, N130).
T5 sequence (looked up): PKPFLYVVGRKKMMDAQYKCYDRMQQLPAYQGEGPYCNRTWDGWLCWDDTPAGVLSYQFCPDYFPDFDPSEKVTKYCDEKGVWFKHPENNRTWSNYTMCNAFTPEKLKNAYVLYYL
The assay can be described thus: fluorescence polarisation.

Assay [8] concerns the target T6, MBP-free H6-CTR ECD (residues 32-140) (human, UniProt P30988-2 32-140).
T6 sequence (looked up): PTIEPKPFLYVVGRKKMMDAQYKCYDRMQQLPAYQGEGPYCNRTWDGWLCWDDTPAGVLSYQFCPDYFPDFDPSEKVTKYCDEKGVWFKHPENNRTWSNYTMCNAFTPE
Briefly: ITC.

The target in assay [9] is T3, MBP-hCTR.36-151-H6 produced in HEK293T …. Briefly: fluorescence polarisation. This is another data set of the same source.
Assay [10] has the same target. The assay can be described thus: AlphaScreen or HTRF. This is another data set of the same source.
For assay [11] the target is unchanged. Briefly: fluorescence polarisation. The source holds these as a separate data set.
For assay [12], the target named is T7, MBP-RAMP2-(GS)5-CTR ECD-H6 produced in E. coli (human, UniProt O60895 55-140; P30988-2 36-151).
T7 chain: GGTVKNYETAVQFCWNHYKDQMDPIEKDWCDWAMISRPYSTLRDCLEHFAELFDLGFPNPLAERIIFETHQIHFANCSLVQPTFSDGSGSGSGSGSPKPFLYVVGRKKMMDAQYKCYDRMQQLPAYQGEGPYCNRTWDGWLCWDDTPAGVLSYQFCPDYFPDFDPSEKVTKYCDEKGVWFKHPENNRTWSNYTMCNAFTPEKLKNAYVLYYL
Briefly: fluorescence polarisation.

In turn, “ANFLVRLQTYPRTNVGANTP-NH2 [AC413(6-25) Y25P, reference compound]” had an IC50 in assay [1] of 0.708 µM.

For the molecule `CC(C)C[C@H](NC(=O)[C@H](CCCNC(=N)N)NC(=O)[C@@H](NC(=O)[C@H](CC(C)C)NC(=O)[C@H](Cc1ccccc1)NC(=O)[C@H](CC(N)=O)NC(=O)[C@H](C)NC(=O)CCCCCNC(=S)Nc1ccc2c(c1)C(=O)OC21c2ccc(O)cc2Oc2cc(O)ccc21)C(C)C)C(=O)N[C@@H](CCC(N)=O)C(=O)N[C@H](C(=O)N[C@@H](Cc1ccc(O)cc1)C(=O)N1CCC[C@H]1C(=O)N[C@@H](CCCNC(=N)N)C(=O)N[C@H](C(=O)N[C@@H](CC(N)=O)C(=O)N[C@H](C(=O)NCC(=O)N[C@@H](C)C(=O)N[C@@H](CC(N)=O)C(=O)N[C@H](C(=O)N1CCC[C@H]1C(N)=O)[C@@H](C)O)C(C)C)[C@@H](C)O)[C@@H](C)O` [FITC-AC413(6-25) Y25P] ({FITC-Ahx}-ANFLVRLQTYPRTNVGANTP-NH2), in assay [2], the Kd is 0.115 µM. The same molecule had an IC50 in assay [1] of 0.0479 µM.

In assay [3], ANFLVRLQTYPRTNVGANTP-NH2 [AC413(6-25) Y25P] returned a Ki of 0.631 µM. In addition, in [4], the pKI is 6.2. Further, the pIC50 in assay [5] worked out at 6.15.

In assay [3], VLGKLSQELHKLQTYPRTNTGSGTP-NH2 [sCT(8-32)] had a Ki of approximately 3 µM. This molecule also displayed a Ki in assay [6] of approximately 25 µM. This molecule had a Ki in assay [7] of approximately 3 µM. Moreover, in [8], binding was characterised by a dissociation constant (Kd) of 16 µM, the dH was -101 kJ/mol and the “stoichiometry N” value worked out at 1.17.

In assay [9], {FITC′-Ahx}-ANFLVRLQTYPRTNVGANTP-NH2 [FITC-Ahx (aminohexanoic acid)-AC413(6-25) Y25P] returned a pKD of 6.94. The molecule also returned an IC50 in [10] of 0.0479 µM. Also, the pIC50 in [5] worked out at 7.32. Binding in [11] was put at a Kd of 0.115 µM.

In turn, {FITC-Ahx}-ANFLVRLQTYPRTNVGANTY-NH2 [FITC-Ahx-AC413(6-25)] returned a Kd in assay [12] of 4.57 µM.

B1: Biotin-sCT C1A/C7A (peptide)
peptide: Biotin-ASNLSTAVLGKLSQELHKLQTYPRTNTGSGTP-NH2
SMILES: CC(C)C[C@H](NC(=O)[C@H](CCCCN)NC(=O)CNC(=O)[C@H](CC(C)C)NC(=O)[C@@H](NC(=O)[C@H](C)NC(=O)[C@@H](NC(=O)[C@H](CO)NC(=O)[C@H](CC(C)C)NC(=O)[C@H](CC(N)=O)NC(=O)[C@H](CO)NC(=O)[C@H](C)NC(=O)CCCC[C@@H]1SC[C@@H]2NC(=O)N[C@@H]21)[C@@H](C)O)C(C)C)C(=O)N[C@@H](CO)C(=O)N[C@@H](CCC(N)=O)C(=O)N[C@@H](CCC(=O)O)C(=O)N[C@@H](CC(C)C)C(=O)N[C@@H](Cc1c[nH]cn1)C(=O)N[C@@H](CCCCN)C(=O)N[C@@H](CC(C)C)C(=O)N[C@@H](CCC(N)=O)C(=O)N[C@H](C(=O)N[C@@H](Cc1ccc(O)cc1)C(=O)N1CCC[C@H]1C(=O)N[C@@H](CCCNC(=N)N)C(=O)N[C@H](C(=O)N[C@@H](CC(N)=O)C(=O)N[C@H](C(=O)NCC(=O)N[C@@H](CO)C(=O)NCC(=O)N[C@H](C(=O)N1CCC[C@H]1C(N)=O)[C@@H](C)O)[C@@H](C)O)[C@@H](C)O)[C@@H](C)O
Turning to B1, the binding result in [10] is reported as “binds”.

In assay [8], CSNLSTCVLGKLSQELHKLQTYPRTNTGSGTP-NH2 (disulfide 1-7) [sCT(1-32)] came in with a Kd of 35 µM.
